These results are taken from ChEMBL document CHEMBL3351276, “Structural basis for rational design of inhibitors targeting Trypanosoma cruzi sterol 14α-demethylase: two regions of the enzyme molecule potentiate its inhibition” (J Med Chem, 2014).

In test [1] the target is Sterol 14-alpha demethylase (Trypanosoma cruzi (strain CL Brener)) (UniProt Q7Z1V1). Put plainly: Inhibition of Trypanosoma cruzi CYP51 assessed as substrate conversion level using [3H]eburicol substrate at inhibitor/enzyme molar ratio of 2 after 1 hr by HPLC method. Details: scale not given: the % may be the effect or the level left. An outline of the steps: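 Reconstituted full-length CYP51 (1 μM) with 2 μM CPR, 100 μM dilauroylphosphatidylcholine, and an isocitrate dehydrogenase/isocitrate system in 20 mM MOPS pH 7.4, 50 mM KCl, 5 mM MgCl₂, 10% glycerol. [³H]eburicol is final 50 μM; enzyme/substrate/inhibitor ratio is 1:50:2. After 5 min preincubation at 37 °C, 100 μM NADPH starts the 1 h reaction. Sterols are ethyl acetate-extracted and resolved by reverse-phase HPLC with radiodetection.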
Sequence of Sterol 14-alpha demethylase (Trypanosoma cruzi (strain CL Brener)) (Q7Z1V1 whole entry, looked up): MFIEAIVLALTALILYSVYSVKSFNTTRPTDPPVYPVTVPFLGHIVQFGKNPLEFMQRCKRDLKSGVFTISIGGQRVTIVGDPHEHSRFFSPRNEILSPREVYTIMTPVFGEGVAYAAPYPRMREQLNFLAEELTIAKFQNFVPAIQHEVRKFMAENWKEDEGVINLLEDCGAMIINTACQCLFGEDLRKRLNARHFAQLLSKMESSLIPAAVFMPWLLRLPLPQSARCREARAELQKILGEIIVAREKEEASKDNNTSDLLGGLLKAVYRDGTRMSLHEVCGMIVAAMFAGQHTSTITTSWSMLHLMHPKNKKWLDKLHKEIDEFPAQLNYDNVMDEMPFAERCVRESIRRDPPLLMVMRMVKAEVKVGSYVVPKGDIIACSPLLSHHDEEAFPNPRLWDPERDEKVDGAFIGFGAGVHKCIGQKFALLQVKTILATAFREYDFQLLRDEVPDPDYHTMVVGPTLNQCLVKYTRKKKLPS

Test [2] shares this target. As to the kind of experiment: Binding affinity to Trypanosoma cruzi CYP51 by spectral ligand binding assay. A digest of the protocol: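 Full-length Tulahuen T. cruzi CYP51 at ~1 μM in 20 mM K-phosphate pH 7.4, 200 mM NaCl, 0.1 mM EDTA, 25 °C, 5 cm path. Ligand is titrated 0.2–2.0 μM in 0.2 μM steps, with DMSO matched in the reference cuvette. The Soret red-shift difference spectra (peak-to-trough ΔA) are fit to a quadratic tight-binding equation, giving Ks and ΔAmax/Ks.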

Test [3] deals with Trypanosoma cruzi. Put plainly: Antitrypanosomal activity against Trypanosoma cruzi Tulahuen trypomastigotes expressing green florescent protein infected in cardiomyocytes assessed as inhibition of parasite growth at 10 nM after 72 hrs by fluorescence microscopy. The test is classed as functional.
For test [4], the system named is Trypanosoma cruzi. As to the kind of experiment: Antitrypanosomal activity against Trypanosoma cruzi Tulahuen trypomastigotes expressing green florescent protein infected in cardiomyocytes assessed as inhibition of parasite growth after 72 hrs by fluorescence microscopy. The test is classed as functional, organism-based. An outline of the steps:
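GFP-expressing T. cruzi Tulahuen 20A-clone trypomastigotes infect cardiomyocyte monolayers at 10 parasites per cell in DMEM + 10% FBS; unbound parasites are washed off. At 24 h, inhibitors (1–25 nM, in DMSO/phenol-red-free DMEM) are added and cultured 48 h, in triplicate. At 72 h, infection is read as fluorescence (RFU), or cells are fixed in paraformaldehyde and stained with DAPI/phalloidin for microscopy. Posaconazole is the control.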

pEC50: −log10 of the molar value.

`CC(C)c1ccc(NC(=O)O[C@H](Cn2ccnc2)c2ccc(F)cc2)cc1`: the Activity in test [1] was 8.5%. The Ks in test [2] came to 0.032 µM. Further, the inhibition – broadly, the share of the control response that was lost under treatment – at 0.01 µM with Trypanosoma cruzi [3] came to 69.3%. In addition, the pEC50 (as a rule, the EC50 on a negative log10 scale, so that one unit is a factor of ten) in the test on Trypanosoma cruzi [4] is 8.26.
For `O=C(O[C@H](Cn1ccnc1)c1ccccc1)c1ccc(-c2ccccc2)cc1`, in that order: 0.7%, 0.046 µM, 76.3% and 8.92.
`CC(C)c1ccc(NC(=O)O[C@H](Cn2ccnc2)c2ccc(Cl)cc2)cc1`: the Activity in test [1] came out at 1.9%. For the same compound, in the test on Trypanosoma cruzi [3], the inhibition at 0.01 µM was determined as 74.5%. Also, in the test on Trypanosoma cruzi [4], the pEC50 is 9.00.
Take `O=C(Nc1ccc(Sc2ccc([N+](=O)[O-])cc2)cc1)O[C@H](Cn1ccnc1)c1ccc(Cl)cc1`: the Activity in test [1] came to 12.5%. The Ks in test [2] was found to be 0.162 µM. In the test with Trypanosoma cruzi [3], the inhibition at 0.01 µM was determined as 70%. In addition, the pEC50 with Trypanosoma cruzi [4] was 8.82.
For the compound `O=C(Nc1ccc(N2CCN(c3ccc(Cl)c(Cl)c3)CC2)cc1)O[C@@H](Cn1ccnc1)c1ccc(Cl)cc1Cl`, in test [1], the Activity was 0.8%. The inhibition at 0.01 µM in the test with Trypanosoma cruzi [3] was 83%. In addition, the pEC50 in the test on Trypanosoma cruzi [4] is 8.92.
The like results for `O=C(Nc1ccc(N2CCN(c3ccc(Cl)c(Cl)c3)CC2)cc1)O[C@H](Cn1ccnc1)c1ccc(Cl)cc1Cl` were, in that order, 3.8%, 73.5% and 8.89.
As to `O=C(NCCCn1ccnc1)O[C@H](Cn1ccnc1)c1ccc(F)cc1`, the Activity in test [1] came to 93.9%. Moreover, the Ks in test [2] amounted to 0.6 µM.
Consider `CC[C@@H]([C@H](C)O)n1ncn(-c2ccc(N3CCN(c4ccc(OC[C@@H]5CO[C@@](Cn6cncn6)(c6ccc(F)cc6F)C5)cc4)CC3)cc2)c1=O` [POSACONAZOLE], for which, in the test with Trypanosoma cruzi [3], the inhibition at 0.01 µM was 64%. Besides, the pEC50 in the test on Trypanosoma cruzi [4] is 8.30.
On to `O=C(Nc1ccc(Sc2ccc([N+](=O)[O-])cc2)cc1)O[C@@H](Cn1ccnc1)c1ccc(Cl)cc1`, for which the Activity in test [1] was found to be 52.5%. Besides, the Ks in test [2] stood at 0.715 µM. In the test with Trypanosoma cruzi [3], the inhibition at 0.01 µM was 62.5%. For the same compound, the pEC50 in the test on Trypanosoma cruzi [4] is 8.60.
On to `CC(C)c1ccc(NC(=O)O[C@@H](Cn2ccnc2)c2ccc(Cl)cc2)cc1`, for which the Activity in test [1] worked out at 90%. In the test with Trypanosoma cruzi [3], the inhibition at 0.01 µM came to 30.5%. For the same compound, the pEC50 with Trypanosoma cruzi [4] was 7.66.
`O=C(NCCCn1ccnc1)O[C@@H](Cn1ccnc1)c1ccc(F)cc1`: the Activity in test [1] worked out at 89.2%. In addition, in test [2], the Ks is 0.087 µM.
As for `CC(C)c1ccc(NC(=O)O[C@@H](Cn2ccnc2)c2ccc(F)cc2)cc1`, in test [1], the Activity is 86.5%. The compound also gave a Ks in test [2] of 0.083 µM. Also, in the test on Trypanosoma cruzi [3], the inhibition at 0.01 µM amounted to 32.1%. Moreover, in the test on Trypanosoma cruzi [4], the pEC50 was 7.70.
As for `O=C(O[C@@H](Cn1ccnc1)c1ccccc1)c1ccc(-c2ccccc2)cc1`, the Activity in test [1] turned out to be 79.5%. The Ks in test [2] is 0.087 µM. The inhibition at 0.01 µM in the test on Trypanosoma cruzi [3] is 29.5%. The pEC50 in the test with Trypanosoma cruzi [4] is 7.82.
